The target in test [1] is T1, Thromboxane-A synthase (Rattus norvegicus) (UniProt P49430).
T1 sequence (whole entry): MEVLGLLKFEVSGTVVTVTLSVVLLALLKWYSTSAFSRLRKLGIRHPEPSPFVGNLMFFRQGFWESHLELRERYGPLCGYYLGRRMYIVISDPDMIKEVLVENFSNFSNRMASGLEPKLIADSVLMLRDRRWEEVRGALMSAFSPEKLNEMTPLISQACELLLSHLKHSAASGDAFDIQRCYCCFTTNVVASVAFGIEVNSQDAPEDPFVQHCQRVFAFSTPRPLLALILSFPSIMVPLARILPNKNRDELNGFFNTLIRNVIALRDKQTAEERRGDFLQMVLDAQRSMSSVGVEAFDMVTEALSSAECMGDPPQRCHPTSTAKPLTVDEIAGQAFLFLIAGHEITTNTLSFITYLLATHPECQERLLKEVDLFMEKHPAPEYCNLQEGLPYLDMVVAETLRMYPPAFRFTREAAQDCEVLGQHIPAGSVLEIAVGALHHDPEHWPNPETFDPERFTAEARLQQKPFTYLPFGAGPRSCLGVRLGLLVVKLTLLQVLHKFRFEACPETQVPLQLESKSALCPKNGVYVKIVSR
In words: Inhibitory activity for thromboxane synthetase determined by TXB2 levels in platelets from spontaneously hypertensive rats. On the set-up: concentration or dose not given beside the values. The settings on record: concentration not given here. The method in brief:
(§1)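 Washed SHR platelets in oxygenated Krebs phosphate buffer, pH 7.4, 4.5-6.0 × 10^4/μL, incubated with vehicle or drug for 10 min at 37 °C. Stopped with ice and citric acid. Supernatant TXB2 measured by RIA; TXB2 in boiled controls subtracted; % inhibition calculated. IC50 read graphically from % inhibition vs log concentration; single-point screen at 10^-4 M.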

Test [2] has as its system Rattus norvegicus. In words: Antihypertensive activity in spontaneously hypertensive rats tested at 100 mg/kg po/day for 2 days. It counts as functional, organism-based. Further details: dose 100 mg/kg. The method in brief:
(§2)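 Male 16-week-old Okamoto SHR (mean arterial pressure about 170 mmHg), 1-3 rats per compound. Given by gavage in 2% preboiled starch (50 mg/mL), 100 mg/kg or less, with 0.9% NaCl load (25 mL/kg). Second dose without saline 24 h later. Mean arterial pressure measured 28 h after first dose. Active if ≤116 mmHg in one rat or mean ≤122 mmHg in two.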

Test [3] has as its target T2, Thromboxane-A synthase (Rattus norvegicus, UniProt P49430).
T2 sequence (P49430 whole entry): T1 sequence (whole entry)
Nature of the test: compound was tested for inhibitory activity against thromboxane synthetase,. The method in brief: as §1

Test [4] concerns Rattus norvegicus. In words: Antihypertensive activity in spontaneously hypertensive rats at 100 mg/kg po/day for 2 days. It counts as functional, organism-based. Further details: dose 100 mg/kg. The method in brief: as §2
The target of test [5] is T2, Thromboxane-A synthase. Nature of the test: Compound was tested for inhibitory activity against thromboxane synthetase. The method in brief: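 Washed SHR platelets in oxygenated Krebs phosphate buffer, pH 7.4, 4.5-6.0 × 10^4/μL, incubated with vehicle or drug for 10 min at 37 °C. Stopped with ice and citric acid. Supernatant TXB2 measured by RIA; TXB2 in boiled controls subtracted; % inhibition calculated.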

Activity calls are given as the source filed them.

By inhibition is commonly meant the drop in the measured response relative to a control, in per cent. Broadly, the IC50 is the concentration needed to halve the response being measured. With `O=C(NCCCCCn1ccnc1)c1ccc(Cl)cc1`, in test [1], the inhibition stood at 100%. Also, in the test on Rattus norvegicus [2], the outcome was inactive. On Thromboxane-A synthase [3], this compound returned an IC50 of 5000 nM.
For `O=C(NCCCCCCCCn1ccnc1)c1ccc(Cl)cc1`, the inhibition in test [1] was found to be 100%. The result in the test on Rattus norvegicus [4] was Active. Moreover, the concentration for half-maximal inhibition (IC50) against Thromboxane-A synthase [5] was determined as 100 nM.
For `Cc1nccn1CCCNC(=O)c1ccc(Cl)cc1`, the inhibition in test [1] turned out to be 0%. Further, in the test with Rattus norvegicus [4], the outcome was Active.
In test [1], `O=C(/C=C/c1ccc(Cl)cc1)NCCCn1ccnc1` came in with an inhibition of 98%. Besides, the outcome with Rattus norvegicus [4] was Active.
In test [1], `O=C(Cc1cccc(Cl)c1)NCCCn1ccnc1` registered an inhibition of 75%. Besides, the result with Rattus norvegicus [4] was Active.
In turn, `Cc1ccc(CC(=O)NCCCn2ccnc2)cc1` gave an inhibition in test [1] of 58%. Besides, the outcome with Rattus norvegicus [4] was Active.
With `O=C(NCCCCCCn1ccnc1)c1ccc(Cl)cc1`, in test [1], the inhibition was determined as 100%. The result with Rattus norvegicus [2] was inactive. At Thromboxane-A synthase [5], this compound came in with an IC50 of 800 nM.
Compound `Cc1cn(CCCNC(=O)c2ccc(Br)cc2)cn1` yielded an inhibition in test [1] of 80%. Further, the result with Rattus norvegicus [4] was Active.
In the case of `CN(C)c1ccc(C(=O)NCCCn2cncn2)cc1`, the inhibition in test [1] was 64%. Besides, the outcome in the test with Rattus norvegicus [4] was Active.
Take `O=C(NCCCn1ccnc1)c1cccc(Cl)c1`: in test [1], the inhibition is 75%. In the test with Rattus norvegicus [4], the outcome was Active.
`O=C(NCCCn1ccnc1)c1ccc(C(F)(F)F)cc1` showed an inhibition in test [1] of 93%. Further, the outcome in the test on Rattus norvegicus [4] was Active.
The like results for `O=C(NCCCn1ccnc1)c1ccc(Br)cc1` were, in that order, 85% and “Active”.
In test [1], `O=C(NCCCCn1ccnc1)c1ccc(Cl)cc1` had an inhibition of 95%. The outcome with Rattus norvegicus [2] was inactive. The same compound had an IC50 against Thromboxane-A synthase [5] of 5000 nM.
`O=C(NCCCn1cncn1)c1ccccc1` returned an inhibition in test [1] of 77%. In addition, in the test on Rattus norvegicus [4], the outcome was Active.
Regarding `CSc1ccc(C(=O)NCCCn2ccnc2)cc1`, the inhibition in test [1] was determined as 100%. Besides, the result in the test with Rattus norvegicus [2] was inactive. The compound also came in with an IC50 against Thromboxane-A synthase [5] of 500 nM.
In test [1], `O=C(NCCCn1ccnc1)c1cccc(Br)c1` had an inhibition of 91%. For the same compound, the outcome in the test with Rattus norvegicus [4] was Active.
`Nc1ccc(Cl)cc1C(=O)NCCCn1ccnc1` came in with an inhibition in test [1] of 96%. The outcome with Rattus norvegicus [4] was Active.
In test [1], `C=CCNc1ccc(Cl)cc1C(=O)NCCCn1ccnc1` showed an inhibition of 95%. The result with Rattus norvegicus [4] was Active.
In test [1], `Cc1cn(CCCNC(=O)c2ccc(Cl)c(Cl)c2)cn1` had an inhibition of 90%. The outcome in the test with Rattus norvegicus [4] was Active.
For `Cc1cn(CCCNC(=O)c2cccc(Cl)c2)cn1`, in test [1], the inhibition worked out at 84%. In addition, in the test on Rattus norvegicus [4], the result was Active.
In turn, `O=C(NCCCn1ccnc1)c1ccc(Cl)cc1` came in with an inhibition in test [1] of 95%. Also, in the test on Rattus norvegicus [4], the result was Active.
`O=C(NCCCn1ccnc1)c1cccc(C(F)(F)F)c1` showed an inhibition in test [1] of 100%. Also, in the test on Rattus norvegicus [4], the outcome was Active. The IC50 at Thromboxane-A synthase [5] stood at 4000 nM.
The compound `Cc1nccn1CCCNC(=O)c1ccc(C(F)(F)F)cc1` gave an inhibition in test [1] of 36%. Further, in the test with Rattus norvegicus [4], the outcome was Active.
For `Cc1cn(CCCNC(=O)c2ccc(Cl)cc2)cn1`, in that order: 93% and “Active”.
In test [1], `O=C(NCCCCn1ccnc1)c1ccc(Br)cc1` had an inhibition of 87%. Also, the result in the test with Rattus norvegicus [4] was Active.
Turning to `Cc1cn(CCCNC(=O)c2ccc(C(F)(F)F)cc2)cn1`, the inhibition in test [1] came to 92%. Besides, the result in the test on Rattus norvegicus [4] was Active.
As to `O=C(/C=C/c1ccc(Cl)cc1)NCCCn1cncn1`, the inhibition in test [1] worked out at 47%. Also, in the test with Rattus norvegicus [2], the result was inactive.
Turning to `O=C(NCCCn1cncn1)c1cccc(Cl)c1`, in test [1], the inhibition was determined as 86%. In addition, the outcome with Rattus norvegicus [2] was inactive.
Turning to `O=C(NCCCn1cnc(-c2ccccc2)c1)c1ccc(Cl)cc1`, in test [1], the inhibition came to 69%. The outcome in the test on Rattus norvegicus [4] was Active.
The compound `O=C(COc1ccc(Cl)cc1)NCCCn1cncn1` showed an inhibition in test [1] of 56%. In addition, the result with Rattus norvegicus [2] was inactive.
Consider `O=C(NCCCn1ccnc1)c1ccc(I)cc1`, for which, in test [1], the inhibition is 97%. Besides, the result with Rattus norvegicus [2] was inactive. The compound also returned an IC50 against Thromboxane-A synthase [5] of 550 nM.
Consider `CC(CCNC(=O)c1ccc(C(F)(F)F)cc1)n1ccnc1` (stereo not drawn), for which, in test [1], the inhibition was 94%. In the test on Rattus norvegicus [2], the result was inactive.
`O=C(NCCn1cncn1)c1ccc(Br)cc1` had an inhibition in test [1] of 0%. Besides, the outcome with Rattus norvegicus [2] was inactive.
For the compound `Nc1ccccc1C(=O)NCCCn1ccnc1`, in test [1], the inhibition was 89%. In addition, the result with Rattus norvegicus [4] was Active.
Consider `Cc1nccn1CCCNC(=O)c1cccc(Cl)c1`, for which the inhibition in test [1] turned out to be 59%. For the same compound, in the test with Rattus norvegicus [2], the result was inactive.
As for `O=C(NCCCn1ccnc1)c1cccc(F)c1`, in test [1], the inhibition amounted to 96%. Also, the outcome in the test with Rattus norvegicus [2] was inactive.
For `O=C(NCCCCn1cncn1)c1ccc(Cl)c(Cl)c1`, in that order: 82% and “inactive”.
In test [1], `O=C(NCCCn1cncn1)c1ccc(F)cc1` gave an inhibition of 67%. Further, the result in the test with Rattus norvegicus [2] was inactive.
In test [1], `O=C(NCCCCCn1ccnc1)c1ccc(C(F)(F)F)cc1` yielded an inhibition of 100%. The outcome in the test on Rattus norvegicus [2] was inactive. Besides, the IC50 at Thromboxane-A synthase [5] was found to be 700 nM.
Compound `O=C(NCCCCn1cncn1)c1ccc(Cl)cc1` yielded an inhibition in test [1] of 52%. Moreover, the result with Rattus norvegicus [2] was inactive.
`Cc1cn(CCCNC(=O)c2cccc(Br)c2)cn1` gave an inhibition in test [1] of 93%. Besides, the outcome in the test with Rattus norvegicus [2] was inactive.
`O=C(NCCCn1ccnc1)c1ccc(-c2ccccc2)cc1` gave an inhibition in test [1] of 100%. In addition, the result with Rattus norvegicus [2] was inactive.
Regarding `CCNc1ccccc1C(=O)NCCCn1ccnc1`, the inhibition in test [1] turned out to be 86%. The outcome in the test on Rattus norvegicus [2] was inactive.
`N#Cc1ccc(C(=O)NCCCn2ccnc2)cc1` returned an inhibition in test [1] of 91%. Moreover, the result with Rattus norvegicus [2] was inactive.
In test [1], `O=C(O)c1ccccc1C(=O)NCCCCn1ccnc1` displayed an inhibition of 50%. Moreover, the outcome with Rattus norvegicus [2] was inactive.

These data come from ChEMBL document CHEMBL1123157, “Thromboxane synthetase inhibitors and antihypertensive agents. 1. N-[(1H-imidazol-1-yl)alkyl]aryl amides and N-[(1H-1,2,4-triazol-1-yl)alkyl]aryl amides” (J Med Chem, 1986).
